Experimental data collected from several papers.
Protocols differ between the studies behind these lines.
Target: D(2) dopamine receptor (DRD2, Homo sapiens, UniProt P14416)
Concentration: 10 µM

Compound	assay	inhibition
Cc1ccccc1OCC(O)CN1CCN(CC(O)COc2ccccc2C)CC1 (centres unmarked)	enzyme activity, inhibitor	19.5%
Cc1c(C(=O)O)cc(-c2ccc(C3CCNCC3)cc2)c2ccc(-c3ccc(C(F)(F)F)cc3)cc12	cell-free assay	-14.4%
O=C(CN1CCO[C@H](COc2cccc(Cl)c2)C1)N1CCc2ccccc21	ligand displacement, radioligand	15.1%
Cc1ccccc1N1CCN(CCCCN2C(=O)C3CCCN3C2=O)CC1 (centres unmarked)	enzyme activity, inhibitor	42.3%
C[C@H](NC(=O)Nc1cc2[nH]ncc2c(CO)n1)c1ccccn1	cell-free assay	17.7%
N#Cc1cc(Cn2c(N3CCCC3)nc3ccccc32)ccc1F	ligand displacement	-11.5%
Clc1cccc(OC[C@@H]2CN(CCN3CCc4ccccc43)CCO2)c1	ligand displacement, radioligand	62.7%
CN(C)C(=O)Cn1cc(-c2nc(C3(c4ccc(-c5cnc(N)nc5)cc4)CC3)no2)cn1	cell-free assay	16.1%
Cc1ncccc1OC[C@H]1CN(CCN2CCc3ccccc32)CCO1	ligand displacement, radioligand	26.5%
COc1cc(C(C)=O)ccc1OCC(O)CN1CCN(c2cc(Cl)ccc2C)CC1 (centres unmarked)	enzyme activity, inhibitor	33%
Cc1ccc(-c2cnc([C@@]3(O)CC[C@H](C(=O)O)C(C)(C)C3)s2)cc1Nc1cccc(C(F)(F)F)n1	ligand displacement	-5.34%
O=C1c2ccccc2CCCN1CCCCN1CCN(c2ccccn2)CC1	ligand displacement, radioligand	93%
O=c1oc2cc(OCC(O)CN3CCN(c4ccc(F)cc4)CC3)ccc2c2c1CCC2 (centres unmarked)	enzyme activity, inhibitor	40.8%
Cc1ccnc(C)c1OC[C@H]1CN(CCN2CCc3ccccc32)CCO1	ligand displacement, radioligand	6.1%
COc1cccc(N2CCN(C3CC(=O)N(c4cccc(OC)c4)C3=O)CC2)c1 (centres unmarked)	enzyme activity, inhibitor	8.6%
O=C1NC(c2ccccn2)Sc2ccccc21 (centres unmarked)	ligand displacement	-3.91%
O=C1N=C(N2CCCCN2)S/C1=C\c1ccc(F)cc1O	ligand displacement, radioligand	< 10%
O=C1C2CCCN2C(=O)N1CCCCN1CCN(c2ccccc2)CC1 (centres unmarked)	enzyme activity, inhibitor	48.3%
c1cncc(OC[C@H]2CN(CCN3CCc4ccccc43)CCO2)c1	ligand displacement, radioligand	36.3%
NS(=O)(=O)c1cc(NC(=O)Cc2ccccc2)ccc1Oc1cccc(Cl)c1	ligand displacement	-7.81%
